Assay results taken from ChEMBL document CHEMBL3526115, “Differences in the pharmacokinetics of 4-amino-3-chlorophenyl hydrogen sulfate, a metabolite of resatorvid, in rats and dogs” (Drug Metab Dispos, 2012).

How the values were obtained:
[1] = Renal clearance in Beagle dog at 0.5 mg/kg, iv administered as bolus dose measured from 0 to 168 hrs by HPLC-based liquid scintillation counting analysis; type: ADME, organism-based, Canis lupus familiaris, Kidney; design: dose 0.5 mg/kg, route intravenous; details: in vivo
Summary of the method: (§1)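 After a 0.5 mg/kg iv bolus of [14C]M-III, urine was collected 0–24 h (rat) or 0–168 h (dog) and injected directly onto HPLC with fraction collection and scintillation counting. M-III in urine was derived from the urinary 14C excretion ratio and the [14C]M-III composition. CLrenal = urinary M-III amount / AUC0–24 h (rat) or AUC0–168 h (dog). Unbound CLrenal = CLrenal / free fraction.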

[2] = Elimination rate constant in Crj:CD(SD)IGS rat at 0.5 mg/kg, iv administered as bolus dose by HPLC-based liquid scintillation counting analysis; type: ADME, organism-based; design: dose 0.5 mg/kg, route intravenous; details: in vivo
Summary of the method: (§2)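 [14C]M-III in saline given as a single iv bolus at 0.5 mg/kg to male rats (tail-vein blood, 5 min–24 h) or male beagle dogs (cephalic-vein blood, 5 min–168 h). Heparinized plasma counted for radioactivity; M-III quantified by HPLC with fraction collection and liquid scintillation counting. C5 min read directly; terminal t1/2 by linear regression, kel = ln2/t1/2, Vd = dose/back-extrapolated C0, CLtot = dose/AUCinf. Mean ± S.D., n = 3.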

[3] = In vitro plasma protein binding in dog at 5 ug/ml by ultrafiltration method; type: ADME, cell-free, Canis lupus familiaris; details: read-out: PPB (converted)
Summary of the method: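 [14C]M-III in saline was added to rat or dog plasma at final 0.5, 5 and 50 µg/ml. Plasma was ultrafiltered by centrifugation at 1500g and 37°C for 10 min, and 14C was measured in plasma and filtrate. Mean ± S.D., n = 3.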

[4] = Drug excretion in Crj:CD(SD)IGS rat feces assessed as excretion ratio of [14C] at 0.5 mg/kg, iv administered as bolus dose measured from 0 to 24 hrs by HPLC-based liquid scintillation counting analysis; type: ADME, organism-based; design: dose 0.5 mg/kg, route intravenous; details: in vivo
Summary of the method: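 Male rats in metabolic cages with urine/feces separator, or beagle dogs, after a 0.5 mg/kg iv bolus of [14C]M-III in saline. Radioactivity in urine and feces collected 0–24 h (rats) or 0–168 h (dogs) was counted and expressed as percent of dose. Mean ± S.D., n = 3.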

[5] = Drug recovery in Crj:CD(SD)IGS rat urine at 0.5 mg/kg, iv administered as bolus dose measured from 0 to 24 hrs by HPLC analysis; type: ADME, organism-based; design: dose 0.5 mg/kg, route intravenous; details: read-out: Drug recovery; summary of the method: as §1
[6] = Renal clearance in Crj:CD(SD)IGS rat at 0.5 mg/kg, iv administered as bolus dose measured from 0 to 24 hrs by HPLC-based liquid scintillation counting analysis; type: ADME, organism-based, Kidney; design: dose 0.5 mg/kg, route intravenous; details: in vivo; summary of the method: as §1
[7] = Drug uptake in Crj:CD(SD)IGS rat plasma at 0.5 mg/kg, iv administered as bolus dose after 5 mins by HPLC-based liquid scintillation counting analysis; type: ADME, organism-based; design: dose 0.5 mg/kg, route intravenous; summary of the method: as §2
[8] = Total body clearance in Crj:CD(SD)IGS rat at 0.125 mg/hr, iv administered as continuous infusion by HPLC based liquid scintillation counting analysis; type: ADME, organism-based; details: in vivo
Summary of the method: (§3)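 Rats received a continuous iv infusion of [14C]M-III at 0.125 mg/rat/h, with probenecid co-infused at 16, 31 or 62 mg/h/kg or vehicle alone, for 5 h. Arterial plasma was sampled during infusion. CLtot = infusion rate / steady-state plasma M-III (120–180 min). Unbound fraction was measured by ultrafiltration of 5-h plasma (10,000 MWCO, 1500g, 37°C, 10 min). CLint = CLtot / unbound ratio.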

[9] = Total body clearance in Crj:CD(SD)IGS rat at 0.125 mg/hr, iv administered as continuous infusion by HPLC based liquid scintillation counting analysis in presence of 62 mg/hr/kg probenecid; type: ADME, organism-based; details: in vivo, with probenecid 62 mg/hr/kg; summary of the method: as §3
Rattus norvegicus = test: Intrinsic total body clearance in Crj:CD(SD)IGS rat at 0.125 mg/hr, iv administered as continuous infusion by HPLC based liquid scintillation counting analysis; type: ADME, organism-based; details: in vivo; summary of the method: as §3
[10] = Unbound fraction in Crj:CD(SD)IGS rat plasma at 0.125 mg/hr, iv administered as continuous infusion by ultrafiltration method; type: ADME, organism-based; summary of the method: as §3
[11] = Unbound fraction in Crj:CD(SD)IGS rat plasma at 0.125 mg/hr, iv administered as continuous infusion by ultrafiltration method in presence of 16 mg/hr/kg probenecid; type: ADME, organism-based; details: with probenecid 16 mg/hr/kg; summary of the method: as §3
[12] = Unbound fraction in Crj:CD(SD)IGS rat plasma at 0.125 mg/hr, iv administered as continuous infusion by ultrafiltration method in presence of 62 mg/hr/kg probenecid; type: ADME, organism-based; details: with probenecid 62 mg/hr/kg (co-administered); summary of the method: as §3

CL renal [1]: 0.00468 mL/min/kg
k el [2]: 5.11e-05 s⁻¹
fraction unbound at 5 ug/ml [3]: 0.087
Drug excretion [4]: 10.3%
dose excreted [5]: 76.9%
CL renal [6]: 9.47 mL/min/kg
concentration at 5 min [7]: 2290 ng/mL
clearance [8]: 11.4 mL/min/kg
clearance [9]: 1.83 mL/min/kg
clearance (Rattus norvegicus): 130 mL/min/kg
fraction unbound [10]: 0.088
fraction unbound [11]: 0.078
fraction unbound [12]: 0.184
SMILES: N[14c]1[14cH][14cH][14c](OS(=O)(=O)O)[14cH][14c]1Cl
